Source: ChEMBL document CHEMBL1155278, “3,4-Diaryl-isoxazoles and -imidazoles as potent dual inhibitors of p38alpha mitogen activated protein kinase and casein kinase 1delta” (J Med Chem, 2009)

What was measured:
[1] = target: T1, Inhibitor of nuclear factor kappa-B kinase subunit beta (Homo sapiens) (UniProt O14920); test: Inhibition of IKK-beta assessed as residual activity at 10 uM by Cherenkov counting relative to control in presence of 5 uM ATP
T1 sequence (whole entry): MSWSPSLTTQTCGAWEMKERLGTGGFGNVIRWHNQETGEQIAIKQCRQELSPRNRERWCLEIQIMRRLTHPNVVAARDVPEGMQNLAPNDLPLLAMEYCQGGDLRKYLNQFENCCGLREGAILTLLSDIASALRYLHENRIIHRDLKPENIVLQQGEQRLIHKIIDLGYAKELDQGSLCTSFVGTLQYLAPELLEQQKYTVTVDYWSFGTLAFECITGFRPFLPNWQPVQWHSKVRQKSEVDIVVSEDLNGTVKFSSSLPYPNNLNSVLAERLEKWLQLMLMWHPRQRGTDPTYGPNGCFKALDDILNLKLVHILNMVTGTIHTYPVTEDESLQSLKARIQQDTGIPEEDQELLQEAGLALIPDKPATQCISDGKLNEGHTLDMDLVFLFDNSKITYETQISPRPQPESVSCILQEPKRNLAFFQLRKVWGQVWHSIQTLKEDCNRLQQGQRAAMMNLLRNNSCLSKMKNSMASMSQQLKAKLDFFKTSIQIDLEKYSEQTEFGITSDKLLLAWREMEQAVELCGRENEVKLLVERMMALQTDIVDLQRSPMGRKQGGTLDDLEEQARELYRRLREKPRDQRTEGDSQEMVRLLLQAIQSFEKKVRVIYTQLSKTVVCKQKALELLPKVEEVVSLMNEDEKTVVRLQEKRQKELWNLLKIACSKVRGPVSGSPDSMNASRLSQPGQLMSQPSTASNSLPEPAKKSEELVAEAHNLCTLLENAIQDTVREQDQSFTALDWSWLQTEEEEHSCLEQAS
Method in brief: (§1)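 Single-point profiling at 10 µM in a panel of 78 protein kinases. Kinase activity is expressed as a percentage relative to control assays without compound.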

[2] = target: Maternal embryonic leucine zipper kinase (Homo sapiens) (UniProt Q14680); test: Inhibition of MELK assessed as residual activity at 10 uM by Cherenkov counting relative to control in presence of 50 uM ATP
Sequence of Maternal embryonic leucine zipper kinase (Homo sapiens) (Q14680 whole entry, looked up): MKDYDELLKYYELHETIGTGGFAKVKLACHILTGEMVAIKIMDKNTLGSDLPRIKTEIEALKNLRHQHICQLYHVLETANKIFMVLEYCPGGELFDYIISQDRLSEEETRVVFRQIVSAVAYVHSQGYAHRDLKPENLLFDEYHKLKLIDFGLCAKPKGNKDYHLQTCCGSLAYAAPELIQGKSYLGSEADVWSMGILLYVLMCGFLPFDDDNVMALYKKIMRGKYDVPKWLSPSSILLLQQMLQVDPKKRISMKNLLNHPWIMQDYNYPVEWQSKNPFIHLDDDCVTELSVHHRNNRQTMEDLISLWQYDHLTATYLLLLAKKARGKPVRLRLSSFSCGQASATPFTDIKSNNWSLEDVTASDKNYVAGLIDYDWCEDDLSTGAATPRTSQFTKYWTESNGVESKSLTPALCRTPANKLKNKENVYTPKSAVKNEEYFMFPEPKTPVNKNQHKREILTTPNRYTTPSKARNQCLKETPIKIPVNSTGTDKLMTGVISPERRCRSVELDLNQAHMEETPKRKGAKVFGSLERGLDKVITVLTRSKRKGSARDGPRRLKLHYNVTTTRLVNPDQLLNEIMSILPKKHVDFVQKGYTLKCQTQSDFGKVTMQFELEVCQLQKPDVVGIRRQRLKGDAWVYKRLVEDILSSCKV

[3] = target: Ribosomal protein S6 kinase alpha-1 (Homo sapiens) (UniProt Q15418); test: Inhibition of RSK1 assessed as residual activity at 10 uM by Cherenkov counting relative to control
Sequence of Ribosomal protein S6 kinase alpha-1 (Homo sapiens) (Q15418 whole entry): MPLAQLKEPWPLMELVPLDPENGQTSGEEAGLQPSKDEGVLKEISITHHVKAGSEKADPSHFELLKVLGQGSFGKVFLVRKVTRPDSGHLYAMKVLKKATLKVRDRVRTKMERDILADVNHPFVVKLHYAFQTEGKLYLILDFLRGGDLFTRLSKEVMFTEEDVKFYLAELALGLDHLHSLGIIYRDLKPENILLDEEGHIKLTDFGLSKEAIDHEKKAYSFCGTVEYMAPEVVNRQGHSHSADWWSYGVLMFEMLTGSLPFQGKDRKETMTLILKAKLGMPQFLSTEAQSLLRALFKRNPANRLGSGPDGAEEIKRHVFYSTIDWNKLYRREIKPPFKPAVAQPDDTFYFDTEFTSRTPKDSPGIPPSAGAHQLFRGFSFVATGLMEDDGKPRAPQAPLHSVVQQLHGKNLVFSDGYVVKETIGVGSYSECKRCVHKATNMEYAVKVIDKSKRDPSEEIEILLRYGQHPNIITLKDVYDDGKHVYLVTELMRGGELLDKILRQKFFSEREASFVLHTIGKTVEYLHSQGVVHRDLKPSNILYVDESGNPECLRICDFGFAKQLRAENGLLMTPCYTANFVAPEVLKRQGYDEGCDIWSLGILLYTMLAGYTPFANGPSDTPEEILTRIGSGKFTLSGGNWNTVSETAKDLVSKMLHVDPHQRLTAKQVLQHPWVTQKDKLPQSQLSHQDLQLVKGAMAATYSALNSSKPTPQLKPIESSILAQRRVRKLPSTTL
Method in brief: (§2)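 Single-concentration profiling at 10 μM in a 78-kinase panel. Kinase activity is expressed as a percentage of control assays run without compound.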

[4] = target: Serine/threonine-protein kinase 26 (Homo sapiens) (UniProt Q9P289); test: Inhibition of MST4 assessed as residual activity at 10 uM by Cherenkov counting relative to control in presence of 20 uM ATP
[5] = target: Serine/threonine-protein kinase pim-2 (Homo sapiens) (UniProt Q9P1W9); test: Inhibition of PIM2 assessed as residual activity at 10 uM by Cherenkov counting relative to control in presence of 5 uM ATP
Sequence of Serine/threonine-protein kinase pim-2 (Homo sapiens) (Q9P1W9 whole entry, looked up): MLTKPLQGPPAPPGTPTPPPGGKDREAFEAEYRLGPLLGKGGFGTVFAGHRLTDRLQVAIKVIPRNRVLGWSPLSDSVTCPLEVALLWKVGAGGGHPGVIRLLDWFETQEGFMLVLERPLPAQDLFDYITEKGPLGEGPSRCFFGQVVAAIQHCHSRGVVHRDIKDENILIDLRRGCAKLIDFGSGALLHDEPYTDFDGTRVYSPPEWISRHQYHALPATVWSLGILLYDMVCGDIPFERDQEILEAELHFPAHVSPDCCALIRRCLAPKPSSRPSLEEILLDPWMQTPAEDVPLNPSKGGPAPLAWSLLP

[6] = target: Calcium/calmodulin-dependent protein kinase kinase 2 (Homo sapiens) (UniProt Q96RR4); test: Inhibition of CAMKKbeta assessed as residual activity at 10 uM by Cherenkov counting relative to control; method in brief: as §1
[7] = target: Ribosomal protein S6 kinase alpha-3 (Homo sapiens) (UniProt P51812); test: Inhibition of RSK2 assessed as residual activity at 10 uM by Cherenkov counting relative to control in presence of 50 uM ATP; method in brief: as §2
[8] = target: Myosin light chain kinase, smooth muscle (Homo sapiens) (UniProt Q15746); test: Inhibition of smooth muscle MLCK assessed as residual activity at 0.1 uM by Cherenkov counting relative to control in presence of 50 uM ATP
Sequence of Myosin light chain kinase, smooth muscle (Homo sapiens) (Q15746 whole entry): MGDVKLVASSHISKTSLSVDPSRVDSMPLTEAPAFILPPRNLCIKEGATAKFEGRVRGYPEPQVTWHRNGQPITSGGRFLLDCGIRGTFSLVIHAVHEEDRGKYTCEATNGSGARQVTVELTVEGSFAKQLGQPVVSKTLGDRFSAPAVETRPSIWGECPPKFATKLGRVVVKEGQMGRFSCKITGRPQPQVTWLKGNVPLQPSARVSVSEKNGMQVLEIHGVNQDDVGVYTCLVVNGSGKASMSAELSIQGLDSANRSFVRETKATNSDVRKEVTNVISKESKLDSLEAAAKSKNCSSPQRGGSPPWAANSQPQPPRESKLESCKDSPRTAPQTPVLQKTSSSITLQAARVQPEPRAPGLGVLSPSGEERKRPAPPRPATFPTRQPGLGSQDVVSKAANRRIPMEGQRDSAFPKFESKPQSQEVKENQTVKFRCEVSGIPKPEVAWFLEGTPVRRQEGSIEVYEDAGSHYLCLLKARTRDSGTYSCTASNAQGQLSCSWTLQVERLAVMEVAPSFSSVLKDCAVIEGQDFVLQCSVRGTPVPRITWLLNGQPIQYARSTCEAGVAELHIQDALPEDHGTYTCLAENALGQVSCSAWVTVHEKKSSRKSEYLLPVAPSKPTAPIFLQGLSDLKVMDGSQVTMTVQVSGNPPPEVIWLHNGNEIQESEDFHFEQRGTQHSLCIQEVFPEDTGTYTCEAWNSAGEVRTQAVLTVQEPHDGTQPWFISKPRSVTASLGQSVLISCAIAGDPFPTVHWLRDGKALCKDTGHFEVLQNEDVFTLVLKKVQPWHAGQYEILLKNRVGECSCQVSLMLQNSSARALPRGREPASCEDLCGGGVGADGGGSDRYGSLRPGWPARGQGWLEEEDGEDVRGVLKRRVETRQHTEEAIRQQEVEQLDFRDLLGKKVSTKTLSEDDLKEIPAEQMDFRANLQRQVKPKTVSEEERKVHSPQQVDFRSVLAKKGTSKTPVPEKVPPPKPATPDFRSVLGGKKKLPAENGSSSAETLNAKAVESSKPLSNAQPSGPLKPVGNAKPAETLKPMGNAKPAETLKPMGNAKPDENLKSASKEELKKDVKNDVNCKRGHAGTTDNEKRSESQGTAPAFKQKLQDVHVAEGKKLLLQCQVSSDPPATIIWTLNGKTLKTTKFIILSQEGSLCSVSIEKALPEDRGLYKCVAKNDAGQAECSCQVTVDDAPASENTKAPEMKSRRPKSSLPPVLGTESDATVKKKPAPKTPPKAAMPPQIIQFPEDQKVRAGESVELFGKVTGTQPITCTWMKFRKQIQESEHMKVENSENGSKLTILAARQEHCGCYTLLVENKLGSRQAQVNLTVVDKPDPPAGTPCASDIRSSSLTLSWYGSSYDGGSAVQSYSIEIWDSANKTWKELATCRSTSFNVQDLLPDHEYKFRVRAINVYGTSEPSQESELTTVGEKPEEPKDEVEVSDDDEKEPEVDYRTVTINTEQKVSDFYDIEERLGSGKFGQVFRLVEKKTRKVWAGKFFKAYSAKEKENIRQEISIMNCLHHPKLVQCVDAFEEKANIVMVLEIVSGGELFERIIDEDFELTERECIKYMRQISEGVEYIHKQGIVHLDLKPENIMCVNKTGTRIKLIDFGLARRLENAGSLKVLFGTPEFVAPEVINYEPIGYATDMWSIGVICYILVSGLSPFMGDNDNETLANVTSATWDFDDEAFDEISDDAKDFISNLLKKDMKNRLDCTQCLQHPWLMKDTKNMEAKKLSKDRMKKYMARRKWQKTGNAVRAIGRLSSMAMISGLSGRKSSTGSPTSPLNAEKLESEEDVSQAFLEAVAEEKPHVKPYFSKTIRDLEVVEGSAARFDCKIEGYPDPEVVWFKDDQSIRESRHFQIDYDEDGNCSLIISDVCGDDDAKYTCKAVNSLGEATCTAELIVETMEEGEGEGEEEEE
Method in brief: (§3)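 Single-concentration screen at 0.1 μM in a 76-kinase panel. ATP for each kinase was set near its Km for ATP. Residual activity is given as a percentage of control assays without compound, mean of n = 3 ± SD.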

[9] = target: Tyrosine-protein kinase Yes (Homo sapiens) (UniProt P07947); test: Inhibition of YES1 assessed as residual activity at 0.1 uM by Cherenkov counting relative to control in presence of 20 uM ATP; method in brief: as §3
Sequence of Tyrosine-protein kinase Yes (Homo sapiens) (P07947 2-543 limits assumed): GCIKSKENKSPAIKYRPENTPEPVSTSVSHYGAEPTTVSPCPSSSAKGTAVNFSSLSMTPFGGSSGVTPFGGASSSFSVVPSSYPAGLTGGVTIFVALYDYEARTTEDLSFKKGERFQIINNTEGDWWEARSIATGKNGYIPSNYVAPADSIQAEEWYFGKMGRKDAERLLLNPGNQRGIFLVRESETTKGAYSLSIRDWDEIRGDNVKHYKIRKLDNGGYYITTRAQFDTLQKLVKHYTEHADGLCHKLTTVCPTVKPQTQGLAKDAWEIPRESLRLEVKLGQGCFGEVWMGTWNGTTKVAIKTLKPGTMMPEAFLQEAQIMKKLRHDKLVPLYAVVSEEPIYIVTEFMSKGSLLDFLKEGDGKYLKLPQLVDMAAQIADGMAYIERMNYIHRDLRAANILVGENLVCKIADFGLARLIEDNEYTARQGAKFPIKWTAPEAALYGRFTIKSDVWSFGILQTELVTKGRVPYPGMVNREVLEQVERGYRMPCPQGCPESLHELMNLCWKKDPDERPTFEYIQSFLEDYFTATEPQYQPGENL

[10] = target: Serine/threonine-protein kinase pim-1 (Homo sapiens) (UniProt P11309); test: Inhibition of PIM1 assessed as residual activity at 0.1 uM by Cherenkov counting relative to control in presence of 20 uM ATP
Sequence of Serine/threonine-protein kinase pim-1 (Homo sapiens) (P11309 whole entry, looked up): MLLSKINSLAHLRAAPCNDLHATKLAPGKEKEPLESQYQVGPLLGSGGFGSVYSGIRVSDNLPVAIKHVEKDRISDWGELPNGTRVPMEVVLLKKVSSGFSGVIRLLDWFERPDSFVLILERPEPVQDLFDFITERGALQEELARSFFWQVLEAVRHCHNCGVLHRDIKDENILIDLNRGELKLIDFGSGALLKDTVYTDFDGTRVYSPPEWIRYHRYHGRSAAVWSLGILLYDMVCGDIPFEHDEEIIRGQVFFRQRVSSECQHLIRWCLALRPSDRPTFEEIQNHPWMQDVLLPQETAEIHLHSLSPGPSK
Method in brief: (§4)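 Single-concentration selectivity screen at 0.1 μM against a panel of 76 protein kinases. Each kinase was run at an ATP level approximating its Km for ATP. Output is mean residual activity as % of the control assay without compound, n = 3 ± SD.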

[11] = target: Dual specificity tyrosine-phosphorylation-regulated kinase 1A (Homo sapiens) (UniProt Q13627); test: Inhibition of DYRK1A assessed as residual activity at 0.1 uM by Cherenkov counting relative to control in presence of 50 uM ATP
Method in brief: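 Single-concentration screen at 0.1 µM across a panel of 76 protein kinases. Each kinase was run at an ATP concentration approximating its ATP Km. Results are % mean residual activity versus control assays without compound (n = 3 ± SD).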

[12] = target: Tyrosine-protein kinase Yes (Homo sapiens) (UniProt P07947); test: Inhibition of YES1 at 0.1 uM by Cherenkov counting in presence of 20 uM ATP; method in brief: as §3
[13] = target: T2, Serine/threonine-protein kinase 3 (Homo sapiens) (UniProt Q13188); test: Inhibition of MST2 assessed as residual activity at 0.1 uM by Cherenkov counting relative to control in presence of 20 uM ATP; method in brief: as §4
T2 sequence (whole entry): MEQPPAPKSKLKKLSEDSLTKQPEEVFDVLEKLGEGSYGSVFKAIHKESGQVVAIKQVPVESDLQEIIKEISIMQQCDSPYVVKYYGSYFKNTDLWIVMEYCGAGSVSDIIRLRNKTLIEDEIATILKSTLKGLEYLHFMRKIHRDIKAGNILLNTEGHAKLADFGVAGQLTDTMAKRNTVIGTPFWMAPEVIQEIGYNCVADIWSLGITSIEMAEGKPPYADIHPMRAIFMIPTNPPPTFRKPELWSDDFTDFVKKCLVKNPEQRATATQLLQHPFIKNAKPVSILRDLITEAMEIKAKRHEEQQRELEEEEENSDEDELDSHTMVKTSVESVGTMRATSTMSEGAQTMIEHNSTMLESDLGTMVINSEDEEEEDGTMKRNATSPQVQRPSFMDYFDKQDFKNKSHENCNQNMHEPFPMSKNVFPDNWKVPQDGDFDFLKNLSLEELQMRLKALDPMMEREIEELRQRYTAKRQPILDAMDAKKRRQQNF

[14] = target: Casein kinase I isoform delta (Homo sapiens, UniProt P48730); test: Inhibition of recombinant CK1delta kinase domain by Cherenkov counting
Sequence of Casein kinase I isoform delta (P48730 whole entry, the tested form may be a part, canonical isoform): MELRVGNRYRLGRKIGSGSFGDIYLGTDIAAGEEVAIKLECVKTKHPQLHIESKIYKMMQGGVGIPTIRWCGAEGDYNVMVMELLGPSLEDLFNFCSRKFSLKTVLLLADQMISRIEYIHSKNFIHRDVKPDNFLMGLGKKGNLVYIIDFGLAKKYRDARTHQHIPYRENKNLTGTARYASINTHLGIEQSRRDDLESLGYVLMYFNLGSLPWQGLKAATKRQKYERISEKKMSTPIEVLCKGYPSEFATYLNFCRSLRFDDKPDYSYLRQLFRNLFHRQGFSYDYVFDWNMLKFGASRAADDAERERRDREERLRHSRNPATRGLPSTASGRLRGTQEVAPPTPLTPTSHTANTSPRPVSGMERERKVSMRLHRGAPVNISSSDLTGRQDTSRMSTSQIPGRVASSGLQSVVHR

[15] = target: Serine/threonine-protein kinase PAK 6 (Homo sapiens) (UniProt Q9NQU5); test: Inhibition of PAK6 assessed as residual activity at 0.1 uM by Cherenkov counting relative to control in presence of 20 uM ATP; method in brief: as §4

Activity [1] [%] | Activity [2] [%] | Activity [3] [%] | Activity [4] [%] | Activity [5] [%] | Activity [6] [%] | Activity [7] [%] | Activity [8] [%] | Activity [9] [%] | Activity [10] [%] | Activity [11] [%] | inhibition [12] [%] | Activity [13] [%] | IC50 [14] [nM] | Activity [15] [%] | SMILES
103 | 108 | 83 | 102 | 96 | 97 | 120 | – | – | – | – | – | – | – | – | CC(C)c1noc(-c2ccc(F)cc2)c1-c1ccncc1
103 | 78 | 79 | 88 | 105 | 99 | 113 | – | – | – | – | – | – | – | – | CC(C)c1onc(-c2ccc(F)cc2)c1-c1ccncc1
– | – | – | – | – | – | – | 93 | 14 | 109 | 86 | 86 | 112 | 5 | 84 | COc1ccc(/C=C/C(=O)Nc2cc(-c3[nH]c([S+](C)[O-])nc3-c3ccc(F)cc3)ccn2)c(OC)c1 (stereo not given)
– | – | – | – | – | – | – | 82 | 24 | 98 | 78 | 76 | 97 | 4 | 76 | COc1ccc(/C=C/C(=O)Nc2cc(-c3[nH]c(SC)nc3-c3ccc(F)cc3)ccn2)c(OC)c1
